According to ChEMBL document CHEMBL3808334, “Synthesis and in vitro evaluation of novel triazine analogues as anticancer agents and their interaction studies with bovine serum albumin” (Eur J Med Chem, 2016):

Columns and labels:
Format in all cases: functional
[1] = Growth inhibition of human RXF393 cells assessed as cell growth at 10^-6 M incubated for 48 hrs by sulforhodamine B assay; settings: RXF 393, 48 h, read-out: Activity
[2] = Growth inhibition of human DU145 cells assessed as cell growth at 10^-5 M incubated for 48 hrs by sulforhodamine B assay; settings: DU-145, 48 h, read-out: Activity
In short: (§1)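 Cells seeded at 5,000–40,000/well according to doubling time and preincubated 24 h at 37 °C, 5% CO2. Time-zero plates were TCA-fixed. DMSO concentrate was diluted in medium with 50 µg/ml gentamicin to give five concentrations (10-fold or ½ log steps), then exposed 48 h. Cells were TCA-fixed, stained with 0.4% SRB and read at 515 nm. Percent growth was taken against time-zero and control; GI50, TGI and LC50 derived.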

K562 = experiment: Growth inhibition of human K562 cells assessed as cell growth at 10^-6 M incubated for 48 hrs by sulforhodamine B assay; settings: K562, 48 h, read-out: Activity
[3] = Growth inhibition of human SF539 cells assessed as cell growth at 10^-4 M incubated for 48 hrs by sulforhodamine B assay; settings: SF-539, 48 h, read-out: Activity
[4] = Growth inhibition of human SNB19 cells assessed as cell growth at 10^-5 M incubated for 48 hrs by sulforhodamine B assay; settings: SNB-19, 48 h, read-out: Activity
NCI-H322M [5] = experiment: Growth inhibition of human NCI-H322M cells assessed as cell growth at 10^-7 M incubated for 48 hrs by sulforhodamine B assay; settings: read-out: Activity
NCI/ADR-RES = experiment: Growth inhibition of human NCI/ADR-RES cells assessed as cell growth at 10^-7 M incubated for 48 hrs by sulforhodamine B assay; settings: read-out: Activity
SN12C [6] = experiment: Growth inhibition of human SN12C cells assessed as cell growth at 10 uM incubated for 48 hrs by sulforhodamine B assay; settings: read-out: Activity
[7] = Growth inhibition of human DU145 cells incubated for 48 hrs by sulforhodamine B assay; settings: DU-145, 48 h; in short: as §1
[8] = Growth inhibition of human Hs 578T cells assessed as cell growth at 10^-4 M incubated for 48 hrs by sulforhodamine B assay; settings: read-out: Activity
[9] = Growth inhibition of human colon cancer cells incubated for 48 hrs by sulforhodamine B assay; settings: Cancer cell lines
[10] = Growth inhibition of human SW620 cells assessed as cell growth at 10^-5 M incubated for 48 hrs by sulforhodamine B assay; settings: SW-620, 48 h, read-out: Activity
U-251 = experiment: Growth inhibition of human U251 cells incubated for 48 hrs by sulforhodamine B assay; settings: U-251, 48 h
In short: (§2)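 Cells were plated at 5,000–40,000 per well according to doubling time and preincubated 24 h at 37 °C in 5% CO2; time-zero plates were then TCA-fixed. Five concentrations (10-fold or ½-log dilutions, DMSO stock) were incubated 48 h. Cells were TCA-fixed, stained with 0.4% SRB and read at 515 nm. GI50 was taken where [(Ti−Tz)/(C−Tz)]×100 = 50.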

NCI-H322M [11] = experiment: Growth inhibition of human NCI-H322M cells assessed as cell growth at 10^-8 M incubated for 48 hrs by sulforhodamine B assay; settings: read-out: Activity
NCI-H522 = experiment: Growth inhibition of human NCI-H522 cells assessed as cell growth at 10^-7 M incubated for 48 hrs by sulforhodamine B assay; settings: NCI-H522, 48 h, read-out: Activity
M14 = experiment: Growth inhibition of human M14 cells assessed as cell growth at 10^-5 M incubated for 48 hrs by sulforhodamine B assay; settings: M14, 48 h, read-out: Activity
[12] = Growth inhibition of human TK10 cells assessed as cell growth at 10^-6 M incubated for 48 hrs by sulforhodamine B assay; settings: TK-10, 48 h, read-out: Activity
[13] = Growth inhibition of human prostate cancer cells incubated for 48 hrs by sulforhodamine B assay; settings: Cancer cell lines
[14] = Growth inhibition of human RXF393 cells assessed as cell growth at 10^-4 M incubated for 48 hrs by sulforhodamine B assay; settings: RXF 393, 48 h, read-out: Activity
[15] = Growth inhibition of human HOP92 cells assessed as cell growth at 10^-6 M incubated for 48 hrs by sulforhodamine B assay; settings: HOP-92, 48 h, read-out: Activity
[16] = Growth inhibition of human TK10 cells assessed as cell growth at 10^-8 M incubated for 48 hrs by sulforhodamine B assay; settings: TK-10, 48 h, read-out: Activity
MDA-MB-468 = experiment: Growth inhibition of human MDA-MB-468 cells assessed as cell growth at 10^-4 M incubated for 48 hrs by sulforhodamine B assay; settings: MDA-MB-468, 48 h, read-out: Activity
[17] = Growth inhibition of human Hs 578T cells assessed as cell growth at 10^-7 M incubated for 48 hrs by sulforhodamine B assay; settings: read-out: Activity
[18] = Growth inhibition of human ovarian cancer cells incubated for 48 hrs by sulforhodamine B assay; settings: Cancer cell lines
SK-MEL-2 = experiment: Growth inhibition of human SK-MEL-2 cells assessed as cell growth at 10^-7 M incubated for 48 hrs by sulforhodamine B assay; settings: SK-MEL-2, 48 h, read-out: Activity
NCI-H226 = experiment: Growth inhibition of human NCI-H226 cells assessed as cell growth at 10^-5 M incubated for 48 hrs by sulforhodamine B assay; settings: NCI-H226, 48 h, read-out: Activity
SR = experiment: Growth inhibition of human SR cells incubated for 48 hrs by sulforhodamine B assay; in short: as §2
[19] = Growth inhibition of human LOXIMVI cells assessed as cell growth at 10^-4 M incubated for 48 hrs by sulforhodamine B assay; settings: LOX IMVI, read-out: Activity
SN12C [20] = experiment: Growth inhibition of human SN12C cells assessed as cell growth at 10^-7 M incubated for 48 hrs by sulforhodamine B assay; settings: read-out: Activity
SK-MEL-5 = experiment: Growth inhibition of human SK-MEL-5 cells incubated for 48 hrs by sulforhodamine B assay; settings: SK-MEL-5, 48 h; in short: as §2
[21] = read-out: pLC50 (the source's name) (converted)
[22] = read-out: LC50 (the source's name)

Compound: Fc1ccc(-c2nc(Nc3ccc(-c4nc5ccccc5[nH]4)cc3)nc(N3CCOCC3)n2)cc1
- growth at 1 µM [1]: 24%
- growth at 10 µM [2]: 25%
- growth at 1 µM (K562): 101%
- growth at 100 µM [3]: -84%
- growth at 10 µM [4]: 15%
- growth at 0.1 µM (NCI-H322M [5]): 102%
- growth at 0.1 µM (NCI/ADR-RES): 95%
- growth at 10 µM (SN12C [6]): 40.8%
- LC50 (50% net cell kill) [7]: > 100 µM
- GI50 ([7]; read-out: GI50): 4.53 µM
- TGI ([7]; read-out: TGI): > 100 µM
- GI50 ([7]; read-out: pGI50 (converted)): 4.57 µM
- CC50 [7, 21]: > 100 µM
- TGI ([7]; read-out: pTGI (converted)): > 100 µM
- growth at 100 µM [8]: -3%
- GI50 [9]: 2.15 µM
- TGI [9]: 4.73 µM
- CC50 [9, 22]: 7.9 µM
- growth at 10 µM [10]: -47%
- GI50 (U-251; read-out: GI50): 2.04 µM
- CC50 (U-251; [22]): > 100 µM
- TGI (U-251; read-out: TGI): 13.6 µM
- GI50 (U-251; read-out: pGI50 (converted)): 2.04 µM
- CC50 (U-251; [21]): > 100 µM
- TGI (U-251; read-out: pTGI (converted)): 13.5 µM
- growth at 0.01 µM (NCI-H322M [11]): 101%
- growth at 0.1 µM (NCI-H522): 97%
- growth at 10 µM (M14): -62%
- growth at 1 µM [12]: 100%
- GI50 [13]: 3.46 µM
- TGI [13]: 6.66 µM
- CC50 [13, 22]: > 100 µM
- growth at 100 µM [14]: -35%
- growth at 1 µM [15]: 90%
- growth at 0.01 µM [16]: 91%
- growth at 100 µM (MDA-MB-468): -19%
- growth at 0.1 µM [17]: 93%
- GI50 [18]: 2.74 µM
- TGI [18]: 11.5 µM
- CC50 [18, 22]: > 100 µM
- growth at 0.1 µM (SK-MEL-2): 101%
- growth at 10 µM (NCI-H226): -8%
- GI50 (SR; read-out: GI50): 0.539 µM
- CC50 (SR; [22]): > 100 µM
- GI50 (SR; read-out: pGI50 (converted)): 0.537 µM
- CC50 (SR; [21]): > 100 µM
- growth at 100 µM [19]: -49%
- growth at 0.1 µM (SN12C [20]): 90%
- GI50 (SK-MEL-5; read-out: GI50): 1.79 µM
- CC50 (SK-MEL-5; [22]): 6.28 µM
- TGI (SK-MEL-5; read-out: TGI): 3.36 µM
- GI50 (SK-MEL-5; read-out: pGI50 (converted)): 1.78 µM
- CC50 (SK-MEL-5; [21]): 6.31 µM
- TGI (SK-MEL-5; read-out: pTGI (converted)): 3.39 µM
